Experiment [1] has as its target Sodium channel protein type 9 subunit alpha (Homo sapiens, UniProt Q15858). The experiment is described as follows: Inhibition of human Nav1.7 expressed in HEK293 cells assessed as inward peak current by ion-works quattro patch clamp electrophysiology method. In kind it is cell-based.
Experiment [2] addresses Sodium channel protein type 5 subunit alpha (Homo sapiens, UniProt Q14524). The experiment is described as follows: Inhibition of human Nav1.5 expressed in HEK293 cells assessed as inward peak current by ion-works quattro patch clamp electrophysiology method. In kind it is cell-based. The gist of the method: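 Stable HEK293 line expressing human NaV1.5, recorded by population patch clamp on the IonWorks Quattro.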
A general note: The patch-clamp technique gives a direct electrical read-out from membranes.

This passage reports IC50 results from ChEMBL document CHEMBL3797186, “Single Residue Substitutions That Confer Voltage-Gated Sodium Ion Channel Subtype Selectivity in the NaV1.7 Inhibitory Peptide GpTx-1” (J Med Chem, 2016).

Bounds are passed on as bounds.

Sodium channel protein type 5 subunit alpha, sequence (Q14524 whole entry): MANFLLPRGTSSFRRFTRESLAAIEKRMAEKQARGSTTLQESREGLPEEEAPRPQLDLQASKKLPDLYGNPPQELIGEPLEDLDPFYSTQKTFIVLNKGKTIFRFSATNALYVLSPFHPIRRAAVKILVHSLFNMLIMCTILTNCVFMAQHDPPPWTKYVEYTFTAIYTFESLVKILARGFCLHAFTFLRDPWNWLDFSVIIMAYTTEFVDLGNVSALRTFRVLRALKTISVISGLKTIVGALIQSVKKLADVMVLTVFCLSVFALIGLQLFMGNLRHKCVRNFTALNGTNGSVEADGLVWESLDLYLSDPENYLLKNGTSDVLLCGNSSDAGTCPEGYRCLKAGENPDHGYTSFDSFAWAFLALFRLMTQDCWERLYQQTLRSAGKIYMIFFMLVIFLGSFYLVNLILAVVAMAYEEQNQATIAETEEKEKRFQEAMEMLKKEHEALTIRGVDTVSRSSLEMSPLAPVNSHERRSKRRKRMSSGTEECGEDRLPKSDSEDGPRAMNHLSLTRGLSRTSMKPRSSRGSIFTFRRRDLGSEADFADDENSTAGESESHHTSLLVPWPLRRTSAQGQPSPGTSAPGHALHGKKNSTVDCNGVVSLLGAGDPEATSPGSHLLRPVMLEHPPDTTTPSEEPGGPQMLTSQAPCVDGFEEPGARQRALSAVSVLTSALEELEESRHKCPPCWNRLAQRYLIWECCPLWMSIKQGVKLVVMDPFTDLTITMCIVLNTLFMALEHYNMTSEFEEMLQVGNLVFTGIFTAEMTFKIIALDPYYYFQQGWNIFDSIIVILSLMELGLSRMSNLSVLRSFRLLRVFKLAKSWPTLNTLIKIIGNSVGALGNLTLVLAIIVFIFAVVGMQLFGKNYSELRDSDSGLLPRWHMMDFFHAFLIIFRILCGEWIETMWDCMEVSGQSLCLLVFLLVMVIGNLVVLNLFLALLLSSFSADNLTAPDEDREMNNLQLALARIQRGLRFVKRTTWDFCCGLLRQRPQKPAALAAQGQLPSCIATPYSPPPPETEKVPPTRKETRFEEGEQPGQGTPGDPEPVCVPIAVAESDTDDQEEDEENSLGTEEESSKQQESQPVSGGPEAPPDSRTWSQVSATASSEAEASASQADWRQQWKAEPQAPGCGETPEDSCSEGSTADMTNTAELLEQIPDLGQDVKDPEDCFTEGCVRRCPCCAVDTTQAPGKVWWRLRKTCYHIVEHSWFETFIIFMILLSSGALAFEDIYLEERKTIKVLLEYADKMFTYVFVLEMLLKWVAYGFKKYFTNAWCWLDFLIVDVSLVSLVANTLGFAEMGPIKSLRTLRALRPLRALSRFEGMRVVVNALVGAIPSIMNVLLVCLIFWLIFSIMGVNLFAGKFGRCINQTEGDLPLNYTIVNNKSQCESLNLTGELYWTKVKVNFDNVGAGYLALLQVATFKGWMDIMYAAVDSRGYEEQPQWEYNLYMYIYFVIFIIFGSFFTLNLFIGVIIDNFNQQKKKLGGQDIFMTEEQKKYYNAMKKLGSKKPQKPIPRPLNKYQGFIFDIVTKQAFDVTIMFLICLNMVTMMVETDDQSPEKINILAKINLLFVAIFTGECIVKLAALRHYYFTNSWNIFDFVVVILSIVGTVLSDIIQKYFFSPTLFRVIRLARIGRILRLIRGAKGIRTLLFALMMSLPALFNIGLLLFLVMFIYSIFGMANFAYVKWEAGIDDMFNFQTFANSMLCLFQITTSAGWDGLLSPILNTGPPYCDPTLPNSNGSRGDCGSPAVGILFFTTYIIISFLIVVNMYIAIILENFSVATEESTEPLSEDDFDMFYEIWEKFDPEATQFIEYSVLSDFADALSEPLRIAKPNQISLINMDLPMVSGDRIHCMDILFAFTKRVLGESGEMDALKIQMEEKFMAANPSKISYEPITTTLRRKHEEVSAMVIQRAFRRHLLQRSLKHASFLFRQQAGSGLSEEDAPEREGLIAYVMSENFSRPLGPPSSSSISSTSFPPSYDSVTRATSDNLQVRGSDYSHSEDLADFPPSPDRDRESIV
Sodium channel protein type 9 subunit alpha, sequence (Q15858 whole entry): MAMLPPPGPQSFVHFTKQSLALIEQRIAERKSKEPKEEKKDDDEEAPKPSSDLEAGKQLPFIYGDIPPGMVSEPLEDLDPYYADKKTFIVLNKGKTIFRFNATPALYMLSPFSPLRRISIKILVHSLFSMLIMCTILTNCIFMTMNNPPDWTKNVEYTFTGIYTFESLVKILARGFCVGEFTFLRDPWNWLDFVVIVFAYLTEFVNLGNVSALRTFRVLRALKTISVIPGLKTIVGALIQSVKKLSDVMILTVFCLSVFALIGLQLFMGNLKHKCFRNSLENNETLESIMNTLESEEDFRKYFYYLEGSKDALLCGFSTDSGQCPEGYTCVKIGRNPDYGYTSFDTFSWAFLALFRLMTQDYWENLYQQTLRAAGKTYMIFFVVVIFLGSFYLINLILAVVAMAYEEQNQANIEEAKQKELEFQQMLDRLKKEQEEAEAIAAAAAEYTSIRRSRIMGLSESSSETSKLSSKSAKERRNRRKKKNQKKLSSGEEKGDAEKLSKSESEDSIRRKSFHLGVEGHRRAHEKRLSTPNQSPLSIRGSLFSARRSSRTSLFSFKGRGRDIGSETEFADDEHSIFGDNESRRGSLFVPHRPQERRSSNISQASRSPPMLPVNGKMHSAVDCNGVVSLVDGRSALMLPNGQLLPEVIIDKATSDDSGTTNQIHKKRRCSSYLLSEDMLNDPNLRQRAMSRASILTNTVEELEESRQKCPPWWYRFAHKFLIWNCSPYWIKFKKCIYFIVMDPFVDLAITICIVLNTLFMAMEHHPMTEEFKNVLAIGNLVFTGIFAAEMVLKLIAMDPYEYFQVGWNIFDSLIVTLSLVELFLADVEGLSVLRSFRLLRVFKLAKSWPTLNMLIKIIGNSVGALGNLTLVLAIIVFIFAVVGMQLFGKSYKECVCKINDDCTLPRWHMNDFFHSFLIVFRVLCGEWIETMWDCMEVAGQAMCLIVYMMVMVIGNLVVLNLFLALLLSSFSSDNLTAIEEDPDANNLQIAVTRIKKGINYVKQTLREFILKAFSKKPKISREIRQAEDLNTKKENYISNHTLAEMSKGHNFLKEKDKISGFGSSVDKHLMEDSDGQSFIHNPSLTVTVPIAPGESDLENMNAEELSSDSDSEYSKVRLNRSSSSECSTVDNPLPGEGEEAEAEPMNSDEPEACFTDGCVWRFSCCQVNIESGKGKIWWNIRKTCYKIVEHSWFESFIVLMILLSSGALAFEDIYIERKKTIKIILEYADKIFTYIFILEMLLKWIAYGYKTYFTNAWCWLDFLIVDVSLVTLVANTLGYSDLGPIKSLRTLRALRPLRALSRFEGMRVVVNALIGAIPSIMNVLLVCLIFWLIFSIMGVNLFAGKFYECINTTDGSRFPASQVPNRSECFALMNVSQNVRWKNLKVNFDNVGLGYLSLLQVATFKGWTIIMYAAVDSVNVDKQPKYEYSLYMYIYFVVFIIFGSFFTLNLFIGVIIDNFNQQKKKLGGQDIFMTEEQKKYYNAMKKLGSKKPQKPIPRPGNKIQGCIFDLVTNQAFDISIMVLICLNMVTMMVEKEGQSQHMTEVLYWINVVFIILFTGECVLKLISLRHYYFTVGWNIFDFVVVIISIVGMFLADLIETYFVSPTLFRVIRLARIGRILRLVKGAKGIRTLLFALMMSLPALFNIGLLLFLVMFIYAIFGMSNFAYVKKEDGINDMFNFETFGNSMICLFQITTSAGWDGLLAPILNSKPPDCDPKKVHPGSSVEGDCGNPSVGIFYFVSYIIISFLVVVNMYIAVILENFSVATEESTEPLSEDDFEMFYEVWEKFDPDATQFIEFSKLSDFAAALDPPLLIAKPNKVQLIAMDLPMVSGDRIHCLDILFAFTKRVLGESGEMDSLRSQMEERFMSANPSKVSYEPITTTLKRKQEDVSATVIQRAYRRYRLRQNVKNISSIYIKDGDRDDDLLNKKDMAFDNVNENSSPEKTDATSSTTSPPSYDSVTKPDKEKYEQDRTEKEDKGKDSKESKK

For orientation: IC50 means the concentration that gives 50% inhibition. For `CC[C@H](C)[C@@H]1NC(=O)[C@@H]2CSSC[C@@H]3NC(=O)[C@H](C(C)C)NC(=O)[C@H](CC(C)C)NC(=O)[C@H](CC(N)=O)NC(=O)[C@@H]4CCCN4C(=O)[C@H](CCCNC(=N)N)NC(=O)[C@H](CSSC[C@H](NC(=O)[C@@H](N)CC(=O)O)C(=O)N[C@@H](CC(C)C)C(=O)NCC(=O)N[C@@H](Cc4ccccc4)C(=O)N[C@@H](CCSC)C(=O)N[C@@H](CCCNC(=N)N)C(=O)N[C@@H](CCCCN)C(=O)N2)NC(=O)[C@H](CSSC[C@@H](C(=O)N[C@@H](CCCCN)C(=O)N[C@@H](Cc2ccc(O)cc2)C(=O)N[C@H](C(=O)N[C@@H](Cc2ccccc2)C(N)=O)C(C)C)NC(=O)[C@H](Cc2c[nH]c4ccccc24)NC(=O)[C@H](CCCNC(=N)N)NC(=O)[C@H](Cc2cnc[nH]2)NC(=O)[C@H]([C@@H](C)O)NC(=O)[C@H](CCCNC(=N)N)NC(=O)[C@H](CO)NC3=O)NC(=O)[C@H](CCCCN)NC(=O)[C@H](CC(=O)O)NC(=O)[C@H](CC(N)=O)NC(=O)[C@H](CC(=O)O)NC(=O)[C@@H]2CCCN2C1=O`, the figures for the half-maximal inhibitory concentration (IC50) in experiment [1] and in experiment [2] were 90 nM and > 5000 nM, respectively.

`CC[C@H](C)[C@@H]1NC(=O)[C@H]2CSSC[C@H]3NC(=O)[C@H](C(C)C)NC(=O)[C@H](CC(C)C)NC(=O)[C@H](CC(N)=O)NC(=O)[C@@H]4CCCN4C(=O)[C@H](CCCNC(=N)N)NC(=O)[C@H](CSSC[C@H](NC(=O)[C@@H](N)CC(=O)O)C(=O)N[C@@H](CC(C)C)C(=O)NCC(=O)N[C@@H](Cc4ccccc4)C(=O)N[C@@H](CCSC)C(=O)N[C@@H](CCCNC(=N)N)C(=O)N[C@@H](CCCCN)C(=O)N2)NC(=O)[C@@H](CSSC[C@@H](C(=O)N[C@@H](C)C(=O)N[C@@H](Cc2ccc(O)cc2)C(=O)N[C@H](C(=O)N[C@@H](Cc2ccccc2)C(N)=O)C(C)C)NC(=O)[C@H](Cc2c[nH]c4ccccc24)NC(=O)[C@H](CCCCN)NC(=O)[C@H](Cc2cnc[nH]2)NC(=O)[C@H]([C@@H](C)O)NC(=O)[C@H](CCCNC(=N)N)NC(=O)[C@H](CO)NC3=O)NC(=O)[C@H](CCCCN)NC(=O)[C@H](CC(=O)O)NC(=O)[C@H](CC(N)=O)NC(=O)[C@H](CC(=O)O)NC(=O)[C@@H]2CCCN2C1=O`: the concentration for half-maximal inhibition (IC50) in experiment [1] and in experiment [2] was > 5000 nM in each case.

Regarding `CC[C@H](C)[C@@H]1NC(=O)[C@@H]2CSSC[C@@H]3NC(=O)[C@H](C(C)C)NC(=O)[C@H](CC(C)C)NC(=O)[C@H](CC(N)=O)NC(=O)[C@@H]4CCCN4C(=O)[C@H](CCCNC(=N)N)NC(=O)[C@H](CSSC[C@H](NC(=O)[C@@H](N)CC(=O)O)C(=O)N[C@@H](CC(C)C)C(=O)NCC(=O)N[C@@H](Cc4ccccc4)C(=O)N[C@@H](CCSC)C(=O)N[C@@H](CCCNC(=N)N)C(=O)N[C@@H](CCCCN)C(=O)N2)NC(=O)[C@H](CSSC[C@@H](C(=O)N[C@@H](CCCCN)C(=O)N[C@@H](Cc2ccc(O)cc2)C(=O)N[C@H](C(=O)N[C@@H](Cc2ccccc2)C(=O)N[C@@H](CCCNC(=N)N)C(N)=O)C(C)C)NC(=O)[C@H](Cc2c[nH]c4ccccc24)NC(=O)[C@H](CCCCN)NC(=O)[C@H](Cc2cnc[nH]2)NC(=O)[C@H]([C@@H](C)O)NC(=O)[C@H](CCCNC(=N)N)NC(=O)[C@H](CO)NC3=O)NC(=O)[C@H](CCCCN)NC(=O)[C@H](CC(=O)O)NC(=O)[C@H](CC(N)=O)NC(=O)[C@H](CC(=O)O)NC(=O)[C@@H]2CCCN2C1=O`, the IC50 is 130 nM in experiment [1] and > 5000 nM in experiment [2].

As for `CC[C@H](C)[C@@H]1NC(=O)[C@H]2CSSC[C@H]3NC(=O)[C@H](C(C)C)NC(=O)[C@H](CC(C)C)NC(=O)[C@H](CC(N)=O)NC(=O)[C@@H]4CCCN4C(=O)[C@H](CCCNC(=N)N)NC(=O)[C@H](CSSC[C@H](NC(=O)[C@@H](N)CC(=O)O)C(=O)N[C@@H](CC(C)C)C(=O)NCC(=O)N[C@@H](Cc4ccccc4)C(=O)N[C@@H](CCSC)C(=O)N[C@@H](CCCNC(=N)N)C(=O)N[C@@H](CCCCN)C(=O)N2)NC(=O)[C@@H](CSSC[C@@H](C(=O)N[C@@H](CCCCN)C(=O)N[C@@H](Cc2ccc(O)cc2)C(=O)N[C@H](C(=O)N[C@@H](Cc2ccccc2)C(N)=O)C(C)C)NC(=O)[C@H](Cc2c[nH]c4ccccc24)NC(=O)[C@H](CCCCN)NC(=O)[C@H](C)NC(=O)[C@H]([C@@H](C)O)NC(=O)[C@H](CCCNC(=N)N)NC(=O)[C@H](CO)NC3=O)NC(=O)[C@H](CCCCN)NC(=O)[C@H](CC(=O)O)NC(=O)[C@H](CC(N)=O)NC(=O)[C@H](CC(=O)O)NC(=O)[C@@H]2CCCN2C1=O`, the IC50 is 970 nM in experiment [1] and > 5000 nM in experiment [2].

`CC[C@H](C)[C@@H]1NC(=O)[C@@H]2CSSC[C@@H]3NC(=O)[C@H](C(C)C)NC(=O)[C@H](CC(C)C)NC(=O)[C@H](CC(N)=O)NC(=O)[C@@H]4CCCN4C(=O)[C@H](CCCNC(=N)N)NC(=O)[C@H](CSSC[C@H](NC(=O)[C@H](CC(=O)O)NC(=O)[C@@H](N)CCC(=O)O)C(=O)N[C@@H](CC(C)C)C(=O)NCC(=O)N[C@@H](Cc4ccccc4)C(=O)N[C@@H](CCSC)C(=O)N[C@@H](CCCNC(=N)N)C(=O)N[C@@H](CCCCN)C(=O)N2)NC(=O)[C@H](CSSC[C@@H](C(=O)N[C@@H](CCCCN)C(=O)N[C@@H](Cc2ccc(O)cc2)C(=O)N[C@H](C(=O)N[C@@H](Cc2ccccc2)C(N)=O)C(C)C)NC(=O)[C@H](Cc2c[nH]c4ccccc24)NC(=O)[C@H](CCCCN)NC(=O)[C@H](Cc2cnc[nH]2)NC(=O)[C@H]([C@@H](C)O)NC(=O)[C@H](CCCNC(=N)N)NC(=O)[C@H](CO)NC3=O)NC(=O)[C@H](CCCCN)NC(=O)[C@H](CC(=O)O)NC(=O)[C@H](CC(N)=O)NC(=O)[C@H](CC(=O)O)NC(=O)[C@@H]2CCCN2C1=O`: the figures for the concentration for half-maximal inhibition (IC50) in experiment [1] and in experiment [2] were 270 nM and > 5000 nM, respectively.

`CC[C@H](C)[C@@H]1NC(=O)[C@H]2CSSC[C@H]3NC(=O)[C@H](C(C)C)NC(=O)[C@H](CC(C)C)NC(=O)[C@H](CC(N)=O)NC(=O)[C@@H]4CCCN4C(=O)[C@H](CCCNC(=N)N)NC(=O)[C@H](CSSC[C@H](NC(=O)[C@@H](N)CC(=O)O)C(=O)N[C@@H](CC(C)C)C(=O)NCC(=O)N[C@@H](Cc4ccccc4)C(=O)N[C@@H](CCSC)C(=O)N[C@@H](CCCNC(=N)N)C(=O)N[C@@H](CCCCN)C(=O)N2)NC(=O)[C@@H](CSSC[C@@H](C(=O)N[C@@H](CCCCN)C(=O)N[C@@H](Cc2ccc(O)cc2)C(=O)N[C@H](C(=O)N[C@@H](Cc2ccccc2)C(N)=O)C(C)C)NC(=O)[C@H](Cc2c[nH]c4ccccc24)NC(=O)[C@H](C)NC(=O)[C@H](Cc2cnc[nH]2)NC(=O)[C@H]([C@@H](C)O)NC(=O)[C@H](CCCNC(=N)N)NC(=O)[C@H](CO)NC3=O)NC(=O)[C@H](CCCCN)NC(=O)[C@H](CC(=O)O)NC(=O)[C@H](CC(N)=O)NC(=O)[C@H](CC(=O)O)NC(=O)[C@@H]2CCCN2C1=O`: the IC50 in experiment [1] is 470 nM; in experiment [2] it was > 5000 nM.

For the compound `CC[C@H](C)[C@@H]1NC(=O)[C@@H]2CSSC[C@@H]3NC(=O)[C@H](C(C)C)NC(=O)[C@H](CC(C)C)NC(=O)[C@H](CC(N)=O)NC(=O)[C@@H]4CCCN4C(=O)[C@H](CCCNC(=N)N)NC(=O)[C@H](CSSC[C@H](NC(=O)[C@@H](N)CC(=O)O)C(=O)N[C@@H](CC(C)C)C(=O)NCC(=O)N[C@@H](Cc4ccccc4)C(=O)N[C@@H](CCSC)C(=O)N[C@@H](CCCNC(=N)N)C(=O)N[C@@H](CCCCN)C(=O)N2)NC(=O)[C@@H](CSSC[C@@H](C(=O)N[C@@H](CCCCN)C(=O)N[C@@H](Cc2ccc(O)cc2)C(=O)N[C@H](C(=O)N[C@@H](Cc2ccccc2)C(N)=O)C(C)C)NC(=O)[C@H](Cc2c[nH]c4ccccc24)NC(=O)[C@H](CCCCN)NC(=O)[C@H](Cc2cnc[nH]2)NC(=O)[C@H](C)NC(=O)[C@H](CCCNC(=N)N)NC(=O)[C@H](CO)NC3=O)NC(=O)[C@H](CCCCN)NC(=O)[C@H](CC(=O)O)NC(=O)[C@H](CC(N)=O)NC(=O)[C@H](CC(=O)O)NC(=O)[C@@H]2CCCN2C1=O`, the IC50 in experiment [1] was 260 nM; in experiment [2], > 5000 nM.

In the case of `CC[C@@H](C)[C@H]1NC(=O)[C@H]2CSSC[C@@H]3NC(=O)[C@@H](C(C)C)NC(=O)[C@H](CC(C)C)NC(=O)[C@@H](CC(N)=O)NC(=O)[C@@H]4CCCN4C(=O)[C@H](CCCNC(=N)N)NC(=O)[C@H](CSSC[C@H](NC(=O)[C@@H](CC(=O)O)NC(=O)[C@@H](C)N)C(=O)N[C@@H](CC(C)C)C(=O)NCC(=O)N[C@@H](Cc4ccccc4)C(=O)N[C@H](CCSC)C(=O)N[C@@H](CCCNC(=N)N)C(=O)N[C@@H](CCCCN)C(=O)N2)NC(=O)[C@@H](CSSC[C@@H](C(=O)N[C@@H](CCCCN)C(=O)N[C@@H](Cc2ccc(O)cc2)C(=O)N[C@H](C(=O)N[C@@H](Cc2ccccc2)C(N)=O)C(C)C)NC(=O)[C@@H](Cc2c[nH]c4ccccc24)NC(=O)[C@H](CCCCN)NC(=O)[C@H](Cc2cnc[nH]2)NC(=O)[C@@H]([C@H](C)O)NC(=O)[C@@H](CCCNC(=N)N)NC(=O)[C@H](CO)NC3=O)NC(=O)[C@@H](CCCCN)NC(=O)[C@H](CC(=O)O)NC(=O)[C@@H](CC(N)=O)NC(=O)[C@H](CC(=O)O)NC(=O)[C@@H]2CCCN2C1=O`, the 50% inhibitory concentration (IC50) in experiment [1] is 370 nM; in experiment [2], > 5000 nM.

For the compound `CC[C@@H](C)[C@H]1NC(=O)[C@H]2CSSC[C@@H]3NC(=O)[C@@H](C(C)C)NC(=O)[C@H](CC(C)C)NC(=O)[C@H](CC(N)=O)NC(=O)[C@@H]4CCCN4C(=O)[C@H](CCCNC(=N)N)NC(=O)[C@H](CSSC[C@@H](NC(=O)[C@@H](N)CC(=O)O)C(=O)N[C@H](C)C(=O)NCC(=O)N[C@@H](Cc4ccccc4)C(=O)N[C@H](CCSC)C(=O)N[C@@H](CCCNC(=N)N)C(=O)N[C@@H](CCCCN)C(=O)N2)NC(=O)[C@@H](CSSC[C@@H](C(=O)N[C@@H](CCCCN)C(=O)N[C@@H](Cc2ccc(O)cc2)C(=O)N[C@H](C(=O)N[C@@H](Cc2ccccc2)C(N)=O)C(C)C)NC(=O)[C@@H](Cc2c[nH]c4ccccc24)NC(=O)[C@H](CCCCN)NC(=O)[C@H](Cc2cnc[nH]2)NC(=O)[C@@H]([C@H](C)O)NC(=O)[C@@H](CCCNC(=N)N)NC(=O)[C@H](CO)NC3=O)NC(=O)[C@@H](CCCCN)NC(=O)[C@H](CC(=O)O)NC(=O)[C@@H](CC(N)=O)NC(=O)[C@H](CC(=O)O)NC(=O)[C@@H]2CCCN2C1=O`, the figures for the IC50 in experiment [1] and in experiment [2] were 430 nM and > 5000 nM, respectively.
